Reference: BindingDB's records for doi:10.1016/j.ejmech.2011.10.030 (Helwan University, 2011)

Molecular target: Beta-lactamase (Pseudomonas aeruginosa, UniProt Q79MP6)
Experiment: Competitive inhibition of Pseudomonas aeruginosa metallo-beta-lactamase IMP-1 expressed in Escherichia coli BL21(DE3) using CENTA as substrate by spectrophotometric analysis
Outline: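 IMP-1 lacking the first 21 signal-peptide residues, recombinantly expressed and purified, at 2 nM final. Buffer was 50 mM HEPES, 0.1 M NaCl, 100 µM ZnCl2, pH 7.0, with BSA at 20 µg/mL final. CENTA was varied from 5 to 70 µM final at three inhibitor concentrations. […] was read at 405 nm on a plate reader, and data were fitted by non-linear regression.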

Sequence of Beta-lactamase (Q79MP6 whole entry): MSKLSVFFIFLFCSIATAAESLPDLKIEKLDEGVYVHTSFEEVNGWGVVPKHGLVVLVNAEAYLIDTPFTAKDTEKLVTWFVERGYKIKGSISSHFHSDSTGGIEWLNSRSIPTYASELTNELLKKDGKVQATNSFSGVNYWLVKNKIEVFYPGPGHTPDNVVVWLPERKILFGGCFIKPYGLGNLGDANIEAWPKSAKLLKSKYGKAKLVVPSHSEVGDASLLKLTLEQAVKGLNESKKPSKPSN

Structure (SMILES) | Ki [µM]
Cc1ccc(-n2cc(-c3ccccc3)c3c(Cl)ncnc32)cc1 | 33
Cc1ccc(-n2c(-c3ccccc3)c(-c3ccccc3)c3c(N/N=C/c4ccccc4)ncnc32)cc1 | 18
Cc1ccc(-n2c(-c3ccccc3)c(-c3ccccc3)c3c(Cl)ncnc32)cc1 | 19
COc1ccc(-n2c3c(c(-c4ccccc4)c2-c2ccccc2)C(=C(C#N)C#N)NC=N3)cc1 | 29

Stronger by Ki, values ahead:

Ki [µM] | Structure (SMILES)
12 | COc1ccc(-n2c(-c3ccccc3)c(-c3ccccc3)c3c(Cl)ncnc32)cc1
15 | Cc1ccc(-n2c(-c3ccccc3)c(-c3ccccc3)c3c2ncn2c(=S)[nH]nc32)cc1
